Results from ChEMBL document CHEMBL3232897, “Synthesis, antiproliferative and antibacterial activity of new amides of salinomycin” (Bioorg Med Chem Lett, 2014).
≈ marks a conversion by molar mass, not a printed value. Calls of active or inactive are those of the source. The calls are words filed in the database; no cut-off is given here.

Tests used:
HL-60 [1] = assay: Antiproliferative activity against human HL60 cells; assay type: functional, cell-based
How it was run: (§1)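 IC50 is the concentration giving 50% growth inhibition, reported as mean with SD. HL-60/vinc and LoVo/DX are drug-resistant (MDR) sublines of HL-60 and LoVo. BALB/3T3 is a normal murine embryonic fibroblast line.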

LoVo [2] = assay: Antiproliferative activity against human LoVo cells; assay type: functional, cell-based; how it was run: as §1
[3] = Antiproliferative activity against human LoVo/DX cells; assay type: functional, cell-based; how it was run: as §1
Homo sapiens = species on record: Homo sapiens; assay: Antiproliferative activity against human HL60/Vinc cells up to 100 ug/ml; assay type: functional, cell-based
BALB/3T3 [4] = assay: Antiproliferative activity mouse BALB/3T3 cells up to 100 ug/ml; assay type: cell-based
LoVo [5] = assay: Resistance index, ratio of IC50 for human LoVo/DX cells to IC50 for human LoVo cells; assay type: functional
How it was run: (§2)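 Index of resistance is the IC50 in the resistant subline (HL-60/vinc or LoVo/DX) divided by the IC50 in its parental line (HL-60 or LoVo). Each IC50 is the concentration giving 50% growth inhibition. Bands are 0–2 sensitive, 2–10 moderate, above 10 strongly resistant.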

Staphylococcus aureus [6] = assay: Antibacterial activity against Staphylococcus aureus NCTC 4163; assay type: functional
Staphylococcus aureus [7] = assay: Antibacterial activity against Staphylococcus aureus ATCC 25923; assay type: functional
Staphylococcus aureus [8] = assay: Antibacterial activity against Staphylococcus aureus ATCC 6538; assay type: functional
Staphylococcus aureus [9] = assay: Antibacterial activity against Staphylococcus aureus ATCC 29213; assay type: functional
[10] = tested on: Staphylococcus epidermidis; assay: Antibacterial activity against Staphylococcus epidermidis ATCC 12228; assay type: functional
How it was run: (§3)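 In vitro antibacterial test on Staphylococcus strains, including MRSE clinical isolates. Read-outs were growth inhibition zone (mm) and MIC (µg/ml). Ciprofloxacin was the reference antibiotic.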

[11] = tested on: Staphylococcus epidermidis; assay: Antibacterial activity against Staphylococcus epidermidis ATCC 35984; assay type: functional; how it was run: as §3
[12] = tested on: Staphylococcus epidermidis; assay: Antibacterial activity against methicillin-resistant Staphylococcus epidermidis 459/11; assay type: functional; how it was run: as §3
[13] = tested on: Staphylococcus epidermidis; assay: Antibacterial activity against methicillin-resistant Staphylococcus epidermidis 460/11; assay type: functional; how it was run: as §3
[14] = tested on: Staphylococcus epidermidis; assay: Antibacterial activity against methicillin-resistant Staphylococcus epidermidis 461/11; assay type: functional; how it was run: as §3
[15] = tested on: Staphylococcus epidermidis; assay: Antibacterial activity against methicillin-resistant Staphylococcus epidermidis 466/11; assay type: functional; how it was run: as §3
[16] = tested on: Staphylococcus epidermidis; assay: Antibacterial activity against methicillin-resistant Staphylococcus epidermidis 467/11; assay type: functional; how it was run: as §3
[17] = tested on: Staphylococcus epidermidis; assay: Antibacterial activity against methicillin-resistant Staphylococcus epidermidis 468/11; assay type: functional; how it was run: as §3
[18] = tested on: Staphylococcus epidermidis; assay: Antibacterial activity against methicillin-resistant Staphylococcus epidermidis 469/11; assay type: functional; how it was run: as §3
[19] = tested on: Staphylococcus epidermidis; assay: Antibacterial activity against methicillin-resistant Staphylococcus epidermidis 470/11; assay type: functional; how it was run: as §3
[20] = tested on: Staphylococcus epidermidis; assay: Antibacterial activity against methicillin-resistant Staphylococcus epidermidis 488/11; assay type: functional; how it was run: as §3
[21] = tested on: Staphylococcus epidermidis; assay: Antibacterial activity against methicillin-resistant Staphylococcus epidermidis 489/11; assay type: functional; how it was run: as §3
[22] = Antiproliferative activity against human HL60/Vinc cells; assay type: functional, cell-based; how it was run: as §1
BALB/3T3 [23] = assay: Antiproliferative activity mouse BALB/3T3 cells; assay type: cell-based; how it was run: as §1
HL-60 [24] = assay: Selectivity index, ratio of IC50 for mouse BALB/3T3 cells to IC50 for human HL60 cells; assay type: functional
How it was run: (§4)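 Selectivity index is the IC50 in normal murine embryonic fibroblasts (BALB/3T3) divided by the IC50 in the respective cancer line (HL-60, HL-60/vinc, LoVo or LoVo/DX). Each IC50 is the concentration giving 50% growth inhibition. SI >1.0 is taken as favourable.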

[25] = Selectivity index, ratio of IC50 for mouse BALB/3T3 cells to IC50 for human HL60/Vinc cells; assay type: functional; how it was run: as §4
HL-60 [26] = assay: Resistance index, ratio of IC50 for human HL60/Vinc cells to IC50 for human HL60 cells; assay type: functional; how it was run: as §2
LoVo [27] = assay: Selectivity index, ratio of IC50 for mouse BALB/3T3 cells to IC50 for human LoVo cells; assay type: functional; how it was run: as §4
[28] = Selectivity index, ratio of IC50 for mouse BALB/3T3 cells to IC50 for human LoVo/DX cells; assay type: functional; how it was run: as §4

Row | Structure (SMILES) | IC50 (HL-60 [1]) | IC50 (LoVo [2]) | IC50 [3] | Ratio IC50 (LoVo [5]) | MIC (Staphylococcus aureus [6]) | MIC (Staphylococcus aureus [7]) | MIC (Staphylococcus aureus [8]) | MIC (Staphylococcus aureus [9]) | MIC [10] | MIC [11] | MIC [12] | MIC [13] | MIC [14] | MIC [15] | MIC [16] | MIC [17] | MIC [18] | MIC [19] | MIC [20] | MIC [21] | other results
1 | CC[C@@H](C(=O)[C@@H](C)[C@@H](O)[C@H](C)[C@@H]1O[C@@H]([C@@H](CC)C(=O)Nc2ccc(-c3ccc(NC(=O)[C@H](CC)[C@H]4CC[C@H](C)[C@H]([C@@H](C)[C@H](O)[C@H](C)C(=O)[C@H](CC)[C@H]5O[C@]6(C=C[C@@H](O)[C@]7(CC[C@@](C)([C@H]8CC[C@](O)(CC)[C@H](C)O8)O7)O6)[C@H](C)C[C@@H]5C)O4)cc3)cc2)CC[C@@H]1C)[C@H]1O[C@]2(C=C[C@@H](O)[C@]3(CC[C@@](C)([C@H]4CC[C@](O)(CC)[C@H](C)O4)O3)O2)[C@H](C)C[C@@H]1C | 4.4 µM | 8.4 µM | 3.1 µM | 0.38 | 16 µg/mL (≈ 9.7 µM) | 32 µg/mL (≈ 19.4 µM) | 32 µg/mL (≈ 19.4 µM) | 32 µg/mL (≈ 19.4 µM) | 32 µg/mL (≈ 19.4 µM) | 32 µg/mL (≈ 19.4 µM) | 32 µg/mL (≈ 19.4 µM) | 64 µg/mL (≈ 38.8 µM) | 32 µg/mL (≈ 19.4 µM) | 32 µg/mL (≈ 19.4 µM) | 16 µg/mL (≈ 9.7 µM) | 32 µg/mL (≈ 19.4 µM) | 64 µg/mL (≈ 38.8 µM) | 64 µg/mL (≈ 38.8 µM) | 32 µg/mL (≈ 19.4 µM) | 32 µg/mL (≈ 19.4 µM) | inhibition (Homo sapiens): inactive; Activity (BALB/3T3 [4]): Non-toxic
2 | CC[C@@H](C(=O)[C@@H](C)[C@@H](O)[C@H](C)[C@@H]1O[C@@H]([C@@H](CC)C(=O)NCCCCN)CC[C@@H]1C)[C@H]1O[C@]2(C=C[C@@H](O)[C@]3(CC[C@@](C)([C@H]4CC[C@](O)(CC)[C@H](C)O4)O3)O2)[C@H](C)C[C@@H]1C | 3.7 µM | 21.9 µM | 12.6 µM | 0.58 | 32 µg/mL (≈ 39 µM) | 32 µg/mL (≈ 39 µM) | 32 µg/mL (≈ 39 µM) | 64 µg/mL (≈ 77.9 µM) | 64 µg/mL (≈ 77.9 µM) | 32 µg/mL (≈ 39 µM) | 32 µg/mL (≈ 39 µM) | 64 µg/mL (≈ 77.9 µM) | 64 µg/mL (≈ 77.9 µM) | 64 µg/mL (≈ 77.9 µM) | 32 µg/mL (≈ 39 µM) | 32 µg/mL (≈ 39 µM) | 64 µg/mL (≈ 77.9 µM) | 64 µg/mL (≈ 77.9 µM) | 64 µg/mL (≈ 77.9 µM) | 32 µg/mL (≈ 39 µM) | IC50 [22]: 23.1 µM; IC50 (BALB/3T3 [23]): 35.1 µM; Ratio IC50 (HL-60 [24]): 9.47; Ratio IC50 [25]: 1.52; Ratio IC50 (HL-60 [26]): 6.22; Ratio IC50 (LoVo [27]): 1.6; Ratio IC50 [28]: 2.78
3 | CC[C@@H](C(=O)[C@@H](C)[C@@H](O)[C@H](C)[C@@H]1O[C@@H]([C@@H](CC)C(=O)O)CC[C@@H]1C)[C@H]1O[C@]2(C=C[C@@H](O)[C@]3(CC[C@@](C)([C@H]4CC[C@](O)(CC)[C@H](C)O4)O3)O2)[C@H](C)C[C@@H]1C [SALINOMYCIN] | 1.2 µM | 1.5 µM | 1 µM | 0.65 | 2 µg/mL (≈ 2.66 µM) | 2 µg/mL (≈ 2.66 µM) | 2 µg/mL (≈ 2.66 µM) | 4 µg/mL (≈ 5.33 µM) | 2 µg/mL (≈ 2.66 µM) | 2 µg/mL (≈ 2.66 µM) | 16 µg/mL (≈ 21.3 µM) | 16 µg/mL (≈ 21.3 µM) | 16 µg/mL (≈ 21.3 µM) | 8 µg/mL (≈ 10.7 µM) | 16 µg/mL (≈ 21.3 µM) | 8 µg/mL (≈ 10.7 µM) | 16 µg/mL (≈ 21.3 µM) | 16 µg/mL (≈ 21.3 µM) | 16 µg/mL (≈ 21.3 µM) | 16 µg/mL (≈ 21.3 µM) | IC50 [22]: 4.7 µM; IC50 (BALB/3T3 [23]): 25.8 µM; Ratio IC50 (HL-60 [24]): 22.07; Ratio IC50 [25]: 5.45; Ratio IC50 (HL-60 [26]): 4.05; Ratio IC50 (LoVo [27]): 16.88; Ratio IC50 [28]: 26.08
